Experimental findings from ChEMBL document CHEMBL4411315, “Discovery of Novel Dual Histone Deacetylase and Mammalian Target of Rapamycin Target Inhibitors as a Promising Strategy for Cancer Therapy” (J Med Chem, 2019) are described below.

Activity calls are given as the source filed them. The calls are words filed in the database; no cut-off is given here.

In data set [1] the test system is MM1.S. Description: Induction of apoptosis in human MM1S cells assessed as early apoptotic cells at 1 uM after 48 hrs by Annexin V-FITC/propidium iodide staining-based flow cytometric analysis (reference value: 0.38%). The class given is functional. (In general: Flow cytometry measures light scatter and fluorescence of single cells or particles in a stream.)
The subject of data set [2] is MV4-11. The data set is described as follows: Induction of apoptosis in human MV4-11 cells assessed as early apoptotic cells at 1 uM after 48 hrs by Annexin V-FITC/propidium iodide staining-based flow cytometric analysis (reference value: 10.7%). The class given is functional.
Data set [3] deals with MV4-11. The data set is described as follows: Induction of apoptosis in human MV4-11 cells assessed as late apoptotic cells at 1 uM after 48 hrs in presence of 0.3 uM RAPA by Annexin V-FITC/propidium iodide staining-based flow cytometric analysis (reference value: 5.03%). The class given is functional.
Data set [4] is described as follows: Toxicity against NOD/SCID mouse xenografted with human MM1S cells assessed as mouse survival at 50 mg/kg, po qd administered for 10 days. It is filed as organism-based. The following applies: in vivo, 240 h. In a few lines: (§1)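 MM1S s.c. xenograft: 10^7 cells in serum-free RPMI 1640, right flank, female NOD/SCID mice aged 5-6 weeks, randomised at 100-200 mm3 (n=6 per group). Oral daily dosing used physiological saline with 2.5% DMSO and 10% cyclodextrin, pH 9; the combination was given as a suspension. Caliper measurements were taken every 2 days. Survivors were counted.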
Background: Xenograft models place foreign cells or tissue in a host animal.

Data set [5] has as its system MV4-11. The data set is described as follows: Induction of apoptosis in human MV4-11 cells assessed as necrotic cells at 1 uM after 48 hrs by Annexin V-FITC/propidium iodide staining-based flow cytometric analysis (reference value: 0.17%). It is filed as functional.
Data set [6] concerns MV4-11. The data set is described as follows: Induction of apoptosis in human MV4-11 cells assessed as early apoptotic cells at 1 uM after 48 hrs in presence of 0.3 uM RAPA by Annexin V-FITC/propidium iodide staining-based flow cytometric analysis (reference value: 10.7%). The class given is functional.
For data set [7], the system named is MM1.S. The data set is described as follows: Induction of apoptosis in human MM1S cells assessed as viable cells at 1 uM after 48 hrs by Annexin V-FITC/propidium iodide staining-based flow cytometric analysis (reference value: 98.9%). It is filed as functional.
Data set [8] relates to MM1.S. The data set is described as follows: Induction of apoptosis in human MM1S cells assessed as viable cells at 1 uM after 48 hrs in presence of 0.3 uM RAPA by Annexin V-FITC/propidium iodide staining-based flow cytometric analysis (reference value: 98.9%). The class given is functional.
A short description of data set [9]: Toxicity against NOD/SCID mouse xenografted with human MM1S cells assessed as mouse survival at 50 mg/kg, po qd administered for 10 days co-treated with 25 mg/kg RAPA. To be noted: in vivo, 240 h. It is filed as organism-based. In a few lines: as §1
For data set [10], the system named is MM1.S. Description: Induction of apoptosis in human MM1S cells assessed as late apoptotic cells at 1 uM after 48 hrs in presence of 0.3 uM RAPA by Annexin V-FITC/propidium iodide staining-based flow cytometric analysis (reference value: 0.42%). It is filed as functional.
Data set [11] concerns MV4-11. The data set is described as follows: Induction of apoptosis in human MV4-11 cells assessed as viable cells at 1 uM after 48 hrs by Annexin V-FITC/propidium iodide staining-based flow cytometric analysis (reference value: 84.1%). The class given is functional.
For data set [12], the system named is MM1.S. The data set is described as follows: Induction of apoptosis in human MM1S cells assessed as necrotic cells at 1 uM after 48 hrs by Annexin V-FITC/propidium iodide staining-based flow cytometric analysis (reference value: 0.32%). The class given is functional.
For data set [13], the system named is MM1.S. Description: Induction of apoptosis in human MM1S cells assessed as early apoptotic cells at 1 uM after 48 hrs in presence of 0.3 uM RAPA by Annexin V-FITC/propidium iodide staining-based flow cytometric analysis (reference value: 0.38%). It is filed as functional.
Data set [14] has as its system MV4-11. The data set is described as follows: Induction of apoptosis in human MV4-11 cells assessed as late apoptotic cells at 1 uM after 48 hrs by Annexin V-FITC/propidium iodide staining-based flow cytometric analysis (reference value: 5.03%). It is filed as functional.
The subject of data set [15] is MV4-11. Description: Induction of apoptosis in human MV4-11 cells assessed as viable cells at 1 uM after 48 hrs in presence of 0.3 uM RAPA by Annexin V-FITC/propidium iodide staining-based flow cytometric analysis (reference value: 84.1%). The class given is functional.
Data set [16] relates to MM1.S. Description: Induction of apoptosis in human MM1S cells assessed as necrotic cells at 1 uM after 48 hrs in presence of 0.3 uM RAPA by Annexin V-FITC/propidium iodide staining-based flow cytometric analysis (reference value: 0.32%). It is filed as functional.
For data set [17], the system named is MV4-11. The data set is described as follows: Induction of apoptosis in human MV4-11 cells assessed as necrotic cells at 1 uM after 48 hrs in presence of 0.3 uM RAPA by Annexin V-FITC/propidium iodide staining-based flow cytometric analysis (reference value: 0.17%). It is filed as functional.
For data set [18], the system named is MM1.S. Description: Induction of apoptosis in human MM1S cells assessed as late apoptotic cells at 1 uM after 48 hrs by Annexin V-FITC/propidium iodide staining-based flow cytometric analysis (reference value: 0.42%). The class given is functional.
Data set [19] has as its target T1, Serine/threonine-protein kinase mTOR (Homo sapiens, UniProt P42345). To be noted: MV4-11, 10 uM.
Data set [20] relates to MV4-11. Description: Induction of apoptosis in human MV4-11 cells assessed as necrotic cells at 0.3 uM after 48 hrs in presence of 1 uM SAHA by Annexin V-FITC/propidium iodide staining-based flow cytometric analysis (reference value: 0.17%). The class given is functional.
In data set [21] the test system is MV4-11. The data set is described as follows: Antiproliferative activity against human MV4-11 cells after 72 hrs by MTT assay. It is filed as functional, cell-based. The following applies: MV4-11, 72 h. (Tetrazolium dyes change colour on reduction, which living cells bring about.)
Data set [22] deals with MM1.S. The data set is described as follows: Induction of apoptosis in human MM1S cells assessed as viable cells at 0.3 uM after 48 hrs in presence of 1 uM SAHA by Annexin V-FITC/propidium iodide staining-based flow cytometric analysis (reference value: 98.9%). The class given is functional.
For another data set, the system named is OCI-AML2. Description: Antiproliferative activity against human OCI-AML2 cells after 72 hrs by MTT assay. It is filed as functional, cell-based. The following applies: OCI-AML2, 72 h.
The subject of data set [23] is MM1.S. Description: Antitumor activity against human MM1S cells xenografted in NOD/SCID mouse assessed as tumor growth inhibition at 25 mg/kg, po qd administered for 10 days and measured every 2 days post last dose in presence of 50 mg/kg SAHA by caliper method relative to control.
The subject of data set [24] is MM1.S. The data set is described as follows: Induction of apoptosis in human MM1S cells assessed as necrotic cells at 0.3 uM after 48 hrs in presence of 1 uM SAHA by Annexin V-FITC/propidium iodide staining-based flow cytometric analysis (reference value: 0.32%). It is filed as functional.
For data set [25], the system named is MM1.S. Description: Induction of apoptosis in human MM1S cells assessed as late apoptotic cells at 0.3 uM after 48 hrs in presence of 1 uM SAHA by Annexin V-FITC/propidium iodide staining-based flow cytometric analysis (reference value: 0.42%). It is filed as functional.
Data set [26] is described as follows: Toxicity against NOD/SCID mouse xenografted with human MM1S cells assessed as mouse survival at 25 mg/kg, po qd administered for 10 days co-treated with 50 mg/kg SAHA. The class given is organism-based. The following applies: in vivo, 240 h. In a few lines:
as §1

In data set [27] the test system is MV4-11. The data set is described as follows: Induction of apoptosis in human MV4-11 cells assessed as late apoptotic cells at 0.3 uM after 48 hrs in presence of 1 uM SAHA by Annexin V-FITC/propidium iodide staining-based flow cytometric analysis (reference value: 5.03%). It is filed as functional.
The test system of data set [28] is MV4-11. The data set is described as follows: Induction of apoptosis in human MV4-11 cells assessed as viable cells at 0.3 uM after 48 hrs in presence of 1 uM SAHA by Annexin V-FITC/propidium iodide staining-based flow cytometric analysis (reference value: 84.1%). The class given is functional.
Another data set has as its system OCI-AML-3. Description: Antiproliferative activity against human OCI-AML3 cells after 72 hrs by MTT assay. The class given is functional, cell-based. The following applies: OCI-AML-3, 72 h.
Data set [29] has as its target T1, Serine/threonine-protein kinase mTOR. The following applies: MV4-11, 1 to 10 uM.
Data set [30] deals with MM1.S. Description: Induction of apoptosis in human MM1S cells assessed as early apoptotic cells at 0.3 uM after 48 hrs in presence of 1 uM SAHA by Annexin V-FITC/propidium iodide staining-based flow cytometric analysis (reference value: 0.38%). The class given is functional.
For data set [31], the target named is T1, Serine/threonine-protein kinase mTOR. To be noted: MV4-11, 1 to 10 uM. The source holds these as a separate data set.
The subject of data set [32] is MV4-11. The data set is described as follows: Induction of apoptosis in human MV4-11 cells assessed as early apoptotic cells at 0.3 uM after 48 hrs in presence of 1 uM SAHA by Annexin V-FITC/propidium iodide staining-based flow cytometric analysis (reference value: 10.7%). The class given is functional.

`O=C(CCCCCCC(=O)Nc1ccccc1)NO` [VORINOSTAT]: the Activity with MM1.S [1] is 9.68%; in the data set on MV4-11 [2], 40%; with MV4-11 [3] it was 42.4%; in [4], “Non-Toxic”; with MV4-11 [5], 3.51%; in the data set with MV4-11 [6] it was 37%. Moreover, the Activity is reported as 75.4% in the data set with MM1.S [7]; 53.6% in the data set on MM1.S [8]; “Non-Toxic” in [9]; 29.7% with MM1.S [10]; 18.6% in the data set on MV4-11 [11]; 3.04% in the data set with MM1.S [12]. The Activity turned out to be 15% in the data set with MM1.S [13]; 37.9% in the data set with MV4-11 [14]; 17.1% with MV4-11 [15]; 1.74% in the data set with MM1.S [16]; 3.48% with MV4-11 [17]; 11.8% in the data set on MM1.S [18].
As for `CO[C@H]1C[C@@H]2CC[C@@H](C)[C@@](O)(O2)C(=O)C(=O)N2CCCC[C@H]2C(=O)O[C@H]([C@H](C)C[C@@H]2CC[C@@H](O)[C@H](OC)C2)CC(=O)[C@H](C)/C=C(\C)[C@@H](O)[C@@H](OC)C(=O)[C@H](C)C[C@H](C)/C=C/C=C/C=C/1C` [SIROLIMUS], the Activity is on record as 0.45% in the data set with MM1.S [1]; 15.3% in the data set with MV4-11 [2]; 3.48% in the data set on MV4-11 [20]; 53.6% in the data set on MM1.S [22]; 0.6% with MV4-11 [5]; 1.74% with MM1.S [24]. Besides, the Activity in the data set on MM1.S [25] was 29.7%; in data set [26], “Non-Toxic”; with MV4-11 [27], 42.4%; in the data set with MV4-11 [28], 17.1%; in the data set on MM1.S [12], 0.47%; in the data set on MM1.S [30], 15%. Moreover, the Activity in the data set with MV4-11 [14] was determined as 5.77%; in the data set with MV4-11 [32], 37%; with MM1.S [18] it was 2.81%. Further, the inhibition result in [19], in data set [29] and in data set [31] was “Active” each time. Also, the IC50 in the data set on MV4-11 [21], in the data set with OCI-AML2 and with OCI-AML-3 was more than 0.5 µM each time. In addition, the TGI (commonly how far tumour growth fell short of that in controls) with MM1.S [23] is 73.8%. The viability at 1 µM in the data set on MM1.S [7] (Homo sapiens, MM1.S, 48 h, read-out: Activity) came to 96.3%; in the data set with MV4-11 [11] (Homo sapiens, MV4-11, 48 h, read-out: Activity) it was 78.3%.
